In ChEMBL document CHEMBL4513216, “Probing the Open Global Health Chemical Diversity Library for Multistage-Active Starting Points for Next-Generation Antimalarials” (ACS Infect Dis, 2020):

Test: Toxicity liver stage against HepG2, at 10uM
Type: cell-based
Set-up: test concentration 10 uM, cell line HepG2-A16-CD81EGFP
Settings: human, HepG2-A16-CD81EGFP cells; read-out: INHIBITION
Procedure, shortened: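 Uninfected HepG2-A16-CD81EGFP cells, 3 × 10^3 per well, 1536-well, plated on prespotted compound at 10 μM final, parasite-free screening media added to match infected plates; puromycin 10 μM positive, DMSO 0.5% negative; run in parallel with 48 h PbLuc assay at 37 °C, 5% CO2; viability by CellTiter-Glo luminescence, normalized to controls.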

| SMILES | cytotoxicity at 10 µM [%] |
| --- | --- |
| O=C1N(c2ccccc2)C[C@H]2CN(C3CCC3)CCN12 | 6.09 |
| CSc1ccc(CCNC(=O)Cc2c(C)n[nH]c2C)cc1 | 1.02 |
| COc1ccc2cnn(CC(=O)NC3CCCC3)c(=O)c2c1OC | -2.86 |
| CC1(C)OCC2(CO1)CN(S(=O)(=O)c1ccc(Br)s1)C2 | -7.31 |
| COc1ccc(S(=O)(=O)Nc2cnc(N(C)C)nc2)cc1 | -4.45 |
| CC(C)NC(=O)N1CCC2(CC1)[C@@H]1CN(C(=O)N(C)C)C[C@@H]1C(=O)N2C | 4.32 |
| CN1C(=O)CCCC12CCCN(C(=O)c1cccc(C(F)(F)F)c1)C2 (stereo not drawn) | 4.65 |
| O=C(c1cccnc1)N1Cc2[nH]nc(COCCO)c2C1 | 13.3 |
| COCC1CN(C(=O)c2cnc(C)cn2)Cc2ncnn2C1 (stereo not drawn) | 2.31 |
| Cc1nn(C)cc1-c1cc(C(F)(F)F)nc(NC2CCN(C)CC2)n1 | 11.7 |
| COc1c(C(=O)NCc2cnn(C)c2C)nnn1Cc1ccccc1 | -11.3 |
| O=C(NC[C@]1(O)CN(Cc2ncccc2F)C[C@H]1O)c1cc[nH]n1 | -6.07 |
| CN1CCC(c2nnc3n2CCN(S(=O)(=O)c2ccccc2)C3)CC1 | -2.02 |
| COc1cc2c(cc1CN1CCc3sccc3C1C)OCCO2 (stereo not drawn) | 8.92 |
| CN1CCCC1c1cncc(C(=O)NCc2ccccc2)n1 (stereo not drawn) | -1.67 |
| c1cnc(N2CCC(OCCN3CCCCC3)C2)nc1 (stereo not drawn) | -47.3 |
| COc1ccc(Br)cc1NCC(=O)NC(C)(C#N)C1CC1 (stereo not drawn) | 23.4 |
| Cc1oc(C)c(C(=O)Nc2ccccn2)c1C | -9.78 |
| COCCCN1Cc2cccc(NC(=O)c3ccccc3C)c2C1 | 13.4 |
| Cc1cc(NC(=O)N2CCN(C)CC2C)n(C)n1 (stereo not drawn) | 9.92 |
| COc1ccc(S(=O)(=O)NC(=O)c2cscn2)cc1C | 6.84 |
| Cc1c(C(=O)NC(C)CC(=O)c2cccs2)cnn1C (stereo not drawn) | -8.71 |

| SMILES | cytotoxicity at 10 µM [%] |
| --- | --- |
| CC(=O)NCCCSC1CCN(c2c(F)cccc2F)C1=O (stereo not drawn) | -6.35 |
| Cc1ccc(C2CCCN2S(=O)(=O)N(C)Cc2nccn2C)o1 (stereo not drawn) | -0.787 |
| NC(=O)c1cccc(NC(=O)CSc2ccc3c(c2)CCC3)c1 | 21.4 |
| COC(=O)c1ccc(NC(=O)CN2CCCCC2C2OCCO2)cc1 (stereo not drawn) | 42.5 |
| O=C(Nc1cccc(N2CCN(CC3CC3)CC2)c1)C1CCOC1 (stereo not drawn) | 1.68 |
| CCNc1nnc(SCC(=O)N2CCN(Cc3ccc(Cl)s3)CC2)s1 | 15.2 |
| CN(CC(F)(F)F)C(=O)COc1nc(Cc2ccc(F)cc2)no1 | 9.36 |
| Cc1n[nH]c(C2CN(C(=O)c3scnc3C)CCO2)n1 (stereo not drawn) | 10.6 |
| O=C(NCC(=O)N1CC2(CCCC2)c2c(F)cccc21)C1CC1 | -3.47 |
| CS(=O)(=O)Cc1nc(CNc2c(F)cc(F)cc2F)cs1 | -4.73 |
| COc1ccnc(NCC2CN(C3CC3)CCO2)n1 (stereo not drawn) | -7.97 |
| Cc1ccccc1C(NC(=O)Cn1cc(C2CC2)nn1)C1CC1 (stereo not drawn) | -1.03 |
| c1cc(-c2nnc(C3(c4ccc5c(c4)OCO5)CCOCC3)o2)ccn1 | -0.973 |
| COc1ccc(Cn2nnnc2SCC2CCCN(C)C2)cc1 (stereo not drawn) | -1.33 |
| Cc1nnc(SC2CCN(c3sccc3C#N)C2=O)[nH]1 (stereo not drawn) | 7.25 |
| COc1ccc(S(=O)(=O)N2CC(CC(=O)O)c3ccccc32)cc1 (stereo not drawn) | 6.04 |
| Cc1cc(C)cc(CNc2ccc(C(=O)NC(C)CO)cc2)c1 (stereo not drawn) | -5.48 |
| Cc1cc(C(=O)N(C)C)c2c(Br)cccc2n1 | -6.4 |
| CC(c1cc(F)ccc1F)N(C)CCS(=O)(=O)CCC(N)=O (stereo not drawn) | -47 |
| CCOCc1nnc(NCc2cccc(C)c2)o1 | 16.3 |
| Cc1ccc(Cl)c2c1C1(NC(=O)c3cccnc3N1)C(=O)N2 (stereo not drawn) | 11.9 |
| CCn1nc(C)cc1C(=O)N1C[C@@H]2C[C@@H](c3nnc(C)[nH]3)O[C@@H]2C1 | -1.87 |

| SMILES | cytotoxicity at 10 µM [%] |
| --- | --- |
| Cn1nccc1C(=O)N1C[C@@H]2CN(S(C)(=O)=O)CCO[C@@H]2C1 | 9.61 |
| c1cc2nc(C3CCNCC3)nn2cc1NC1CCC1 | -98.8 |
| O=C(NCc1ccccc1)N1CCc2ncnc(NC3CC3)c2CC1 | -100 |
| O=C1NCCO[C@H]2CN(C(=O)CC3Cc4ccccc4C3)CC[C@@H]12 | -106 |
| O=C(c1ncccn1)N1CCC[C@]2(C[C@H](OCC3CC3)CO2)C1 | -86 |
| O=C(CO)N1C[C@H]2CN(Cc3cccc(F)c3)C(=O)[C@H]2C1 | -82.3 |
| Cn1cnc2c1C(COCC1CCOCC1)CN(C(=O)c1ccoc1)C2 (stereo not drawn) | -7.8 |
| Cc1ncnc(NC(CC(C)(C)C)c2cccnc2)c1C (stereo not drawn) | 1.65 |
| O=C1CCC2(CCN(Cc3ccoc3)CC2)N1OCc1ccccc1F | 2.37 |
| O=C1N(Cc2cccc(F)c2F)CCCC1(O)CNCc1ccccc1 (stereo not drawn) | -9.45 |
| CCc1c(C(=O)N2CCC3(CCCN(CCO)C3=O)C2)csc1C (stereo not drawn) | -128 |
| Cc1n[nH]c(C)c1CN(C)C(C(=O)O)c1c(F)cccc1OC(C)C (stereo not drawn) | -56.1 |
| CN1CCC(c2n[nH]c(=O)n2CC2CCCCC2)CC1 | -45.2 |
| COc1ccc(OC)c(-n2cnnc2CCN)c1 | 9.83 |
| Cc1ncsc1CCN(C)C(=O)CN1CCOc2ccccc2C1 | 5.72 |
| CC1=CC[C@@H]2CN(C(=O)c3ccc(-c4nc[nH]n4)cc3)C[C@@H]2C1 | 0.417 |
| Cc1nc(NC2(CN3CCCCC3)CCCCC2)c2cnn(C)c2n1 | 3.94 |
| CCc1nn(C)c(Cl)c1CN1CCN(c2ccc(C(N)=O)cn2)CC1 | 9.83 |
| CCCn1cc(C(=O)NC(CC(=O)O)c2ccccc2F)c(C)n1 (stereo not drawn) | -43.9 |
| CC(C)c1cc(C(=O)N2CCCC(Cn3cc(CO)nn3)C2)on1 (stereo not drawn) | -6.27 |
| CN(Cc1ccccc1)C1(C(=O)NCC(N)=O)Cc2ccccc2C1 | 2.45 |
| Cc1ncccc1OC1(C(=O)NCc2noc(C(C)C)n2)CCNCC1 | 5.68 |

| SMILES | cytotoxicity at 10 µM [%] |
| --- | --- |
| Cc1cn(CCn2ccnc2-c2sccc2C)nn1 | 15.9 |
| CSc1ncc(C(=O)N2CCC(O)(CN3CCOCC3)C(C)(C)C2)cn1 (stereo not drawn) | -2.16 |
| CSCC1CCN(C(=O)Cn2ncc(N3CCCCC3)cc2=O)CC1 | -3.95 |
| NCCC1CN(Cc2cnc3c(-c4ccccc4)cnn3c2)CCO1 (stereo not drawn) | -3.92 |
| Cc1noc(C)c1C1CCCN1C(=O)CN1C(=O)OC(C)(C)C1=O (stereo not drawn) | -2.57 |
| CCNc1ccnc(N2CCCC(CCOC)(C(=O)O)C2)n1 (stereo not drawn) | 2.84 |
| COCCN(C)C[C@H]1CC[C@@H](Cc2ccc3c(cnn3C)c2)O1 | 0.255 |
| CCCc1nnc(N2CCC(N3CCCC(O)C3)CC2)o1 (stereo not drawn) | 13.6 |
| CO[C@@]1(C)C[C@@H](O)C12CCN(C(=O)c1ccccc1C(C)=O)CC2 | 3.51 |
| COc1cc(CNc2ccc(C)c(Cl)c2)ccc1OCC(N)=O | 7.1 |
| CCNc1c(NC(=O)NC(C)C)c(=O)oc2ccccc12 | 1.1 |
| CCN(c1ccc(C(=O)N2CCCCC2)cc1)S(=O)(=O)CC | 1.85 |
| COc1cccc(OCC2CCCN(c3cc(C(N)=O)ccn3)C2)c1 (stereo not drawn) | 2.13 |
| CC(C)c1csc(C(=O)N2CCCC(Cn3cc(CO)nn3)C2)n1 (stereo not drawn) | 6.29 |
| COC(=O)CCC(=O)N1CCc2[nH]nc(-c3ccc4c(c3)OCO4)c2C1 | -8.28 |
| Cc1cc(-c2cnn(CCNC(=O)C3CCCO3)c2C2CC2)on1 (stereo not drawn) | -4.07 |
| CN(C)Cc1ccnc(C2CCCN2Cc2ccncc2)n1 (stereo not drawn) | 1.36 |
| Clc1ccc(CN2CCCCC2Cn2cncn2)c2ncccc12 (stereo not drawn) | -4.66 |
| CNS(=O)(=O)Cc1ccc(CNC(=O)c2ccc(C)[nH]c2=O)cc1 | -3.3 |
| CCN(Cc1ccc2c(c1)OCO2)Cc1nc(C)no1 | -6.49 |
| CCN(Cc1cccc2c1OCO2)C(=O)C(C)c1cccnc1 (stereo not drawn) | -4.84 |
| CCc1n[nH]c(C2CN(C(=O)c3csnn3)CCO2)n1 (stereo not drawn) | -2.5 |

| SMILES | cytotoxicity at 10 µM [%] |
| --- | --- |
| O=C(NCc1cccnc1)NC1CCC2(CCC(=O)N2CC2CC2)CC1 (stereo not drawn) | -114 |
| O=C(O)c1cc2c(nc1-c1ccsc1)CCN(C(=O)C1CC1)CC2 | 14.4 |
| COc1ccc(CN2CCn3cc(CNC(=O)CC4CC4)nc3C2)cc1 | -82.6 |
| COc1ccc(CN2C[C@@H]3COC[C@H](N4CCN(C)CC4)[C@@H]3C2)cc1 | -85.6 |
| COc1cccc(CN2CCC3(CC2)CCN(c2ncc(F)cn2)C3)c1 | 1.42 |
| O=C(NC1CCCCC1)N1CCc2onc(COc3cccnc3)c2C1 | -69.9 |
| O=S1(=O)NCC2(CCNCC2)COc2ccccc21 | -2.75 |
| Cc1cnc(N2C[C@@H]3[C@@H](C2)OCC(=O)N3CC(C)C)nc1 | -0.173 |
| CCC(=O)N1CCC2(CCC(N3CCCC3)c3ccccc32)CC1 (stereo not drawn) | -6.23 |
| O=C(c1ccc2ccc(N3CCN(CC4CC4)CC3)n2c1)N1CCCO1 | 9.81 |
| CCCS(=O)(=O)N1C[C@H](N(C)Cc2ccco2)[C@@H]2OCCC[C@@H]21 | -78.4 |
| CCc1cnc(N2C[C@H](OCc3csc(C)n3)[C@H]3COC[C@H]32)nc1 | -2.51 |
| O=C(NCc1ccccn1)[C@@H]1CC[C@@H]2[C@@H](CCN2c2ncc(F)cn2)O1 | -74.8 |
| Cc1ccc(CN2C[C@@H]3CN(c4ncccn4)C[C@@H]3C2)cc1 | -2.02 |
| O=c1cccnn1CC1CN(Cc2ccsc2)Cc2nccn2C1 (stereo not drawn) | 1.31 |
| CCN1CCn2c(C)cnc2C12CCN(C(=O)NCC(C)C)CC2 | -1.07 |
| O=C(c1cccnc1)N1CCC2(CC1)CNc1c(F)cccc12 | -1.02 |
| CN1CCN(Cc2cccnc2)C(=O)C12CCN(C1CCOC1)CC2 (stereo not drawn) | -111 |
| COc1ccc(-c2cc(C3=NC(=CN4CCN(C)CC4)NO3)[nH]n2)cc1 | -17.8 |
| CCc1nc(C)c(C(=O)N2C[C@@H]3CC[C@H]2CN(S(=O)(=O)N(C)C)C3)s1 | 25 |
